Organism: Cavia porcellus
Experiment: Inhibition of the leukotriene D4 (LTD4)-induced contraction of guinea pig tracheal spirals at 10 uM concentration
Assay type: functional
Conditions: Trachea
Outline: (§1)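 Guinea pig tracheal spirals were split into paired sections in 10 mL baths of modified Krebs at 37 °C, gassed with 95% O₂/5% CO₂, under 2 g resting tension. After 60 min equilibration (washes every 15 min), reproducible contractions to 8 nM LTD₄ or 8 nM LTE₄ were obtained. Compound was added for 10 min, then agonist challenge repeated; percent inhibition is relative to the vehicle-treated paired section.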

Row | SMILES | inhibition at 10 µM
1 | CCCc1c(OC(c2ccccc2)c2ccc(C(=O)O)cc2)ccc(C(C)=O)c1O (stereo not drawn) | 16%
2 | CCCc1c(OCCCCSCCC(=O)O)ccc(C(C)=O)c1O | 74%
3 | CCCc1c(OCc2ccc(C(=O)O)cc2OC)ccc2c(=O)ccoc12 | 44%
4 | CCCc1c(OCC(O)CSCC(=O)O)ccc(C(C)=O)c1O (stereo not drawn) | 19%
5 | CCCc1c(OCc2ccc(OCCCc3nnn[nH]3)cc2)ccc(C(C)=O)c1O | 56%
6 | CCCc1c(OCc2ccc(C(=O)O)cc2)ccc(C(C)=O)c1O | 100%
7 | CCCc1c(OCc2cccc(NS(C)(=O)=O)c2)ccc(C(C)=O)c1O | 26%
8 | CCCc1c(OCc2ccc(C(=O)O)cc2)ccc(C(=O)C(F)(F)F)c1O | 36%
9 | CCCc1c(OCCCCSCC(=O)O)ccc(C(C)=O)c1O | 75%
10 | CCCc1c(OCCCCCC(=O)O)ccc(C(C)=O)c1O | 52%
11 | COc1cc(C(=O)O)ccc1COc1ccc(C(C)=O)c(O)c1C | 73%
12 | CCCc1c(OCc2ccc(C(=O)NO)cc2OC)ccc(C(C)=O)c1O | 65%
13 | CCCc1c(OCc2cc(Br)c(C(=O)O)cc2OC)ccc(C(C)=O)c1O | 43%
14 | CCCc1cc(C(C)=O)ccc1OCc1ccc(C(=O)O)cc1OC | 67%
15 | CCCc1c(OCc2ccc(C(=O)O)cc2OCC)ccc(C(C)=O)c1O | 83%
16 | CCCc1c(OCc2cccc(N)c2)ccc(C(C)=O)c1O | 39%
17 | CCCCCCNc1cc(OCc2ccc(C(=O)O)cc2OC)ccc1C(C)=O | 11%
18 | CCCc1c(OCc2ccc(/C=C/c3nn[nH]n3)cc2)ccc(C(C)=O)c1O | 44%
19 | CCCc1c(OCc2ccc(C(=O)OC)cc2OCCCn2cnnn2)ccc(C(C)=O)c1O | 75%
20 | CCCc1c(OCCCSCCC(=O)O)ccc(C(C)=O)c1O | 50%
21 | CCCc1c(OCCCCC(=O)O)ccc(C(C)=O)c1O | 18%
22 | CCCc1c(OCc2ccc(C(=O)NS(C)(=O)=O)cc2OC)ccc(C(C)=O)c1O | 97%
23 | CCCc1c(OCc2ccc(C(=O)O)cc2OC)ccc(C(=O)N2CCCC2)c1O | 37%
24 | CCCc1c(OCC(=O)c2ccc(C(=O)O)cc2)ccc(C(C)=O)c1O | 66%
25 | CCCc1cc(C(C)O)ccc1OCc1ccc(C(=O)O)cc1OC (stereo not drawn) | 44%
26 | CCCc1c(OCCCS(=O)(=O)CC(=O)O)ccc(C(C)=O)c1O | 34%
27 | CCCc1c(OCc2ccc(C(=O)O)cc2[N+](=O)[O-])ccc(C(C)=O)c1O | 93%
28 | CCCc1c(OCc2ccc(C(=O)O)cc2OC)ccc(C(=O)Nc2ccccc2)c1O | 25%

Organism: Cavia porcellus
Experiment: Percent inhibition of the leukotriene E4 (LTE4)-induced contraction of guinea pig tracheal spirals at 10 uM concentration; NS means data was not statistically significant.
Assay type: functional
Conditions: Trachea
Outline: as §1

Row | SMILES | inhibition
29 | COc1cc(C(=O)O)ccc1COc1cc(O)c2c(=O)ccn(C)c2c1 | Not statistically significant
30 | CCCc1c(O)cccc1OCc1ccc(C(=O)O)cc1OC | Not statistically significant
31 | C=CCc1c(OCc2ccc(C(=O)O)cc2OC)cc2oc(-c3ccccc3)cc(=O)c2c1O | Not statistically significant
32 | CCCc1c(OCc2ccc(C(=O)O)cc2OC)ccc2c1C(=O)c1ccccc1-2 | Not statistically significant
33 | CCCc1c(OCc2ccc(C(=O)O)cc2OC)ccc(C(C)=O)c1NC(=O)c1ccccc1 | Not statistically significant
34 | CCCc1c(OCc2ccc(C(=O)O)cc2OC)cc2oc(-c3ccccc3)cc(=O)c2c1O | Not statistically significant
35 | CCCCOC(=O)c1ccc(OCc2ccc(C(=O)O)cc2OC)c(CCC)c1O | Not statistically significant
36 | CCCN(C(=O)c1ccc(C(=O)O)cc1)c1ccc(C(C)=O)c(O)c1 | Not statistically significant
37 | CCCc1c(OCc2ccc(/C=C/C(=O)Nc3nn[nH]n3)cc2)ccc(C(C)=O)c1O | Not statistically significant
38 | CCCc1c(OCc2ccc(C(=O)O)cc2OC)ccc(C(C)=O)c1NC(C)=O | Not statistically significant
39 | CCCCCCOc1cc(OCc2ccc(C(=O)O)cc2OC)ccc1C(C)=O | Not statistically significant
40 | CCCc1c(OCc2cccc(NS(=O)(=O)c3ccccc3)c2)ccc(C(C)=O)c1O | Not statistically significant
41 | COc1cc(C(=O)O)ccc1CNc1ccc(C(C)=O)c(O)c1 | Not statistically significant
42 | CCCc1cc2c(cc1OCc1ccc(C(=O)O)cc1OC)C(=O)c1ccccc1-2 | Not statistically significant
43 | CCCc1c(OCc2ccc(C(=O)NS(=O)(=O)c3ccccc3)cc2OC)ccc(C(C)=O)c1O | Not statistically significant
44 | CCCc1c(OCc2ccc(C(=O)O)cc2OC)ccc(-c2ccc3ccccc3n2)c1O | Not statistically significant

Organism: Cavia porcellus
Experiment: Percent inhibition of the leukotriene D4 (LTD4)-induced contraction of guinea pig tracheal spirals at 4 uM concentration
Assay type: functional
Conditions: Trachea
Outline: as §1

Row | SMILES | inhibition at 4 µM
45 | CCCc1c(OCc2ccc(C(=O)O)cc2)ccc(C(C)=O)c1O | 36%
46 | COc1cc(C(=O)O)ccc1COc1ccc(C(C)=O)c(O)c1C | 33%
47 | CCCc1c(OCc2ccc(OC)c(/C=C/C(=O)O)c2)ccc(C(C)=O)c1O | 63%
48 | CCCc1c(OCc2ccc(C(=O)O)cc2[N+](=O)[O-])ccc(C(C)=O)c1O | 57%
49 | CCCc1c(OCc2ccc(/C=C/C(=O)O)c(OC)c2)ccc(C(C)=O)c1O | 66%

Organism: Cavia porcellus
Experiment: Percent inhibition of the leukotriene D4 (LTD4)-induced contraction of guinea pig tracheal spirals at 50 uM concentration
Assay type: functional
Conditions: Trachea
Outline: as §1

Row | SMILES | inhibition at 50 µM
50 | CCCc1c(OCC(O)CSCC(=O)O)ccc(C(C)=O)c1O (stereo not drawn) | 44%
51 | CCCCCCNC(=O)c1ccc(OCc2ccc(C(=O)O)cc2OC)c(CCC)c1O | 27%
52 | CCCc1c(OCc2ccc(C(=O)O)cc2OC)ccc(C(=O)N2CCCC2)c1O | 90%
53 | CCCCCC(=O)c1ccc(OCc2ccc(C(=O)O)cc2OC)c(CCC)c1O | 20%

Tested on: Cavia porcellus
Experiment: Compound (50 mg/kg, intraperitoneally) was tested in spontaneously breathing, conscious guinea pigs challenged with aerosolized LTD4 (60-min pretreatment)
Assay type: functional
Conditions: not given

Row | SMILES | Protection
54 | COc1cc(C(=O)O)ccc1COc1ccc(C(C)=O)c(O)c1C | 17%
55 | CCCc1c(OCc2ccc(C(=O)O)cc2OC)ccc(C(=O)NC)c1O | 33%

Organism: Cavia porcellus
Experiment: Percent inhibition of the leukotriene E4 (LTE4)-induced contraction of guinea pig tracheal spirals at 10 uM concentration
Assay type: functional
Conditions: Trachea
Outline: as §1

Row | SMILES | inhibition at 10 µM
56 | CCCCCCOc1c(C(C)=O)ccc(OCc2ccc(C(=O)O)cc2OC)c1CCC | 22%
57 | CC/N=C(/NCC)NCCCC[C@@H](NC(=O)[C@H](Cc1ccc(O)cc1)NC(=O)[C@H](CO)NC(=O)[C@@H](Cc1c[nH]c2ccccc12)NC(=O)[C@@H](Cc1ccc(Cl)cc1)NC(=O)[C@@H](Cc1ccc(Cl)cc1)NC(C)=O)C(=O)N[C@@H](CC(C)C)C(=O)N[C@@H](CCCN=C(N)N)C(=O)N1CCC[C@H]1C(=O)N[C@H](C)C(N)=O | 40%
58 | CCCc1c(OCc2ccc(C(=O)O)cc2OC)ccc(C(C)=O)c1OCc1ccc(OC)cc1 | 25%
59 | CCCc1cc2ccccc2cc1OCc1ccc(C(=O)O)cc1OC | 51%
60 | CCCc1c(OCc2ccc(C(=O)O)cc2OC)ccc2c(/C=C/c3ccccc3)cc(=O)oc12 | 7%
61 | COc1cc(C(=O)O)ccc1COc1ccc(C(C)=O)c(O)c1C/C=C/c1ccccc1 | 32%
62 | COc1cc(C(=O)O)ccc1COc1ccc(C(C)=O)c(O)c1CCCC(C)=O | 21%
63 | CCCc1c(NCc2ccc(C(=O)O)cc2OC)ccc(C(C)=O)c1O | 73%
64 | CCCc1c(OCc2ccc(C(=O)O)cc2OC)ccc(C(=O)NC)c1O | 50%
65 | COc1cc(C(=O)O)ccc1COc1ccc(C(C)=O)c(OCc2ccccc2)c1 | 24%
66 | COc1cc(C(=O)O)ccc1CN(Cc1ccccc1)c1ccc(C(C)=O)c(O)c1 | 36%
67 | CCCc1c(N(Cc2ccc(C(=O)O)cc2OC)C(=O)c2ccccc2)ccc(C(C)=O)c1O | 12%
68 | C=CCc1c(OCc2ccc(C(=O)O)cc2OC)ccc(C(C)=O)c1O | 100%
69 | C/C=C\c1cc(=O)oc2c(CCC)c(OCc3ccc(C(=O)O)cc3OC)ccc12 | 23%
70 | CCCNc1c(C(C)=O)ccc(OCc2ccc(C(=O)O)cc2OC)c1CCC | 61%
71 | C/C=C/c1cc(=O)oc2c(CCC)c(OCc3ccc(C(=O)O)cc3OC)ccc12 | 21%

Target: T1, Cysteinyl leukotriene receptor 1 (Cavia porcellus) (UniProt Q2NNR5)
T1 sequence (whole entry): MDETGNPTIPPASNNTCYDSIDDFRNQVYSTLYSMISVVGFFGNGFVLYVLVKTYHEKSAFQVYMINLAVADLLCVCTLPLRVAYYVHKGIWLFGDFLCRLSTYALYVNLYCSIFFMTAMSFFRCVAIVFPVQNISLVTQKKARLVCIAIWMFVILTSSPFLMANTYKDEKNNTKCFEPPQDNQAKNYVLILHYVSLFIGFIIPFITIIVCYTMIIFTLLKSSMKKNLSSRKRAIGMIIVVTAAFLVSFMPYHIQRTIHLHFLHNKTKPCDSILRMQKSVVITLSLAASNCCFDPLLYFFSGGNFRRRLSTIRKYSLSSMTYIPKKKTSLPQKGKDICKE
Experiment: Dissociation constant (KB) […] was evaluated in vitro in isolated guinea pig tracheal strips
Conditions: not given

Row | SMILES | Kb
72 | COc1cc(C(=O)O)ccc1COc1ccc(C(C)=O)c(O)c1C | 850 nM

Organism: Cavia porcellus
Experiment: Percent inhibition of the leukotriene D4 (LTD4)-induced contraction of guinea pig tracheal spirals at 3.3 uM concentration
Assay type: functional
Conditions: Trachea, in the assay text read “leukotriene E4 (LTE4)” for “leukotriene D4 (LTD4)”
Outline: as §1

Row | SMILES | inhibition at 3.3 µM
73 | CCCc1c(OCc2ccc(-c3nn[nH]n3)cc2)ccc(C(C)=O)c1O | 76%
74 | CCCc1c(OCc2ccc(-c3nn[nH]n3)c(Br)c2)ccc(C(C)=O)c1O | 66%
75 | CCCc1c(OCc2ccc(C(=O)O)cc2OCCCC#N)ccc(C(C)=O)c1O | 78%
76 | CCCc1c(OCc2ccc(C(=O)NS(C)(=O)=O)cc2OC)ccc(C(C)=O)c1O | 37%
77 | CCCc1c(OCc2cccc(NC(=O)CCC(=O)O)c2)ccc(C(C)=O)c1O | 62%
78 | CCCc1c(OCc2ccc(C(=O)O)cc2OCCCn2cnnn2)ccc(C(C)=O)c1O | 87%

From ChEMBL document CHEMBL1124444, “Hydroxyacetophenone-derived antagonists of the peptidoleukotrienes” (1989)
